pIC50: −log10 of the molar value.
How the values were obtained:
Homo sapiens [1] = species on record: Homo sapiens; experiment: Selectivity ratio of IC50 for adrenergic alpha1B receptor (unknown origin) to IC50 for adrenergic alpha1A receptor (unknown origin)
[2] = target: T1, Alpha-1D adrenergic receptor (Homo sapiens, UniProt P25100); experiment: Antagonist activity at adrenergic alpha1D receptor (unknown origin) by firefly and renilla dual glo luciferase assay
T1 sequence (P25100 whole entry): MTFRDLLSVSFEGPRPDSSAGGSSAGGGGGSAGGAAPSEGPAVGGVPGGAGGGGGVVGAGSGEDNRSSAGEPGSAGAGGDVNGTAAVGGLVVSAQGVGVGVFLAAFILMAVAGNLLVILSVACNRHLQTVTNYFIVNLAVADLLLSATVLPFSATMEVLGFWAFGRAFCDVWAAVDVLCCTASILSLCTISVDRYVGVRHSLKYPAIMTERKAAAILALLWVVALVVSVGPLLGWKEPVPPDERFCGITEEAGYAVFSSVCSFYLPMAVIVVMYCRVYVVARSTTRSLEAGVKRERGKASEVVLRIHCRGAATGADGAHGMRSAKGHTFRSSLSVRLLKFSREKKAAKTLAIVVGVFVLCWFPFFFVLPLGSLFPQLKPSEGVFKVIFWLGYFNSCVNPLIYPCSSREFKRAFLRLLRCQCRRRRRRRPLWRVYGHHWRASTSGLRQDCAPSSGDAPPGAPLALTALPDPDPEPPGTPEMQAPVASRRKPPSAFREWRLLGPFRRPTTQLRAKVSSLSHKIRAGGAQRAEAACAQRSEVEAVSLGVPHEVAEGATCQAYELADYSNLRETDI
Outline: (§1)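 Firefly and Renilla luciferase activities (RLU) were read by luminometer with the Dual-Glo kit, following the manufacturer's protocol. IC50 values were derived from three independent experiments.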

[3] = target: T2, Alpha-1A adrenergic receptor (Homo sapiens, UniProt P35348); experiment: Antagonist activity at adrenergic alpha1A receptor (unknown origin) by firefly and renilla dual glo luciferase assay; outline: as §1
T2 sequence (P35348 whole entry): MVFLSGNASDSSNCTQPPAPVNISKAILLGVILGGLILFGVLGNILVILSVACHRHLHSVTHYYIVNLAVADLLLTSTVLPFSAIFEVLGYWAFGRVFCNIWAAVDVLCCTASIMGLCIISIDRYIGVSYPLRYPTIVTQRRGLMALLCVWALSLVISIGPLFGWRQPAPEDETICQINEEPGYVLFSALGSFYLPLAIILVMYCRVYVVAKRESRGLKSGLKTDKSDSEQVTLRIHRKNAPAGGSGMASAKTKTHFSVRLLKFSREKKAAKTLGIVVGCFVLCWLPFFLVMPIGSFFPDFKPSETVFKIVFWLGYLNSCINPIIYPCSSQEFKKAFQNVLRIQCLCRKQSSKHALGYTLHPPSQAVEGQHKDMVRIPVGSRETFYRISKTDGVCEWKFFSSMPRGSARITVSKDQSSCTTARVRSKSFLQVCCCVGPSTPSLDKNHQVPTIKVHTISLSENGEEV

Homo sapiens [4] = species on record: Homo sapiens; experiment: Selectivity ratio of IC50 for adrenergic alpha1B receptor (unknown origin) to IC50 for adrenergic alpha1D receptor (unknown origin)
[5] = target: T3, Alpha-1B adrenergic receptor (Homo sapiens, UniProt P35368); experiment: Antagonist activity at adrenergic alpha1B receptor (unknown origin) by firefly and renilla dual glo luciferase assay; outline: as §1
T3 sequence (P35368 whole entry): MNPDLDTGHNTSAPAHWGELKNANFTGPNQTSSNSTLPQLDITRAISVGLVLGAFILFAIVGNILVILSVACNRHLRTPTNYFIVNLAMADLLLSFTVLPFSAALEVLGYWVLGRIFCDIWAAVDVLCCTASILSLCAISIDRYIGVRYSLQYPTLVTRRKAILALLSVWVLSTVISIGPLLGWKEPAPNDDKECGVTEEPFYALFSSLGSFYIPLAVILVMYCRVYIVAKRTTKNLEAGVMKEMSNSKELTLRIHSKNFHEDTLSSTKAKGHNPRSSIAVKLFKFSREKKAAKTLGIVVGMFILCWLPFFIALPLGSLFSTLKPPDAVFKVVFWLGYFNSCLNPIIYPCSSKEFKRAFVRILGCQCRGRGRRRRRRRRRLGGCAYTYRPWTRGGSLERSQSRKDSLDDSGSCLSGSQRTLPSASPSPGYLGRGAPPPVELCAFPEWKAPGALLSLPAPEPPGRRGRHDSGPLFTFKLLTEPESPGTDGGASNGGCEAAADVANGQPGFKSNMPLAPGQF

SMILES	Ratio IC50 (Homo sapiens [1])	pIC50 [2]	pIC50 [3]	Ratio IC50 (Homo sapiens [4])	pIC50 [5]
O=C1c2ccccc2C(=O)N1Cc1ccc(CCN2CCN(Cc3ccccc3)CC2)cc1	0.8	6.94	5.92	8.7	6.00
COc1ccc(N2CCN(CCc3ccc(CN4C(=O)c5ccccc5C4=O)cc3)CC2)cc1	0.5	5.73	6.05	0.2	6.39
O=C1c2ccccc2C(=O)N1Cc1ccc(CCN2CCN(c3ccc(Br)cc3)CC2)cc1	0.3	5.13	5.47	0.1	6.00
O=C1c2ccccc2C(=O)N1Cc1ccc(CCN2CCN(c3ccccn3)CC2)cc1	0.3	7.95	7.30	1.1	7.90
Cc1ccc(Cl)cc1N1CCN(CCc2ccc(CN3C(=O)c4ccccc4C3=O)cc2)CC1	0.9	7.50	7.46	1	7.50
CS(=O)(=O)c1ccccc1N1CCN(CCc2ccc(CN3C(=O)c4ccccc4C3=O)cc2)CC1	4.3	8.00	7.33	19.8	6.70
O=C1c2ccccc2C(=O)N1Cc1ccc(CCN2CCN(c3ccc(Cl)cc3)CC2)cc1	1.4	7.45	6.26	22.6	6.10
CC(=O)c1ccc(N2CCN(CCc3ccc(CN4C(=O)c5ccccc5C4=O)cc3)CC2)cc1	8.6	6.06	7.85	0.2	6.91
O=C1c2ccccc2C(=O)N1Cc1ccc(CCN2CCN(c3ccccc3)CC2)cc1	5.8	5.75	6.82	0.5	6.06
N#Cc1ccc(N2CCN(CCc3ccc(CN4C(=O)c5ccccc5C4=O)cc3)CC2)c(F)c1	0.3	6.02	6.89	0.04	7.46
Cc1ccccc1N1CCN(CCc2ccc(CN3C(=O)c4ccccc4C3=O)cc2)CC1	4.2	4.09	6.64	0.01	6.02
COc1ccccc1N1CCN(CCc2ccc(CN3C(=O)c4ccccc4C3=O)cc2)CC1	3.3	5.91	7.52	0.08	7.00
COc1ccccc1N1CCN(CC(O)COc2cccc3ccccc23)CC1 (stereo not drawn) [NAFTOPIDIL]		7.26	6.26		6.20
O=C1c2ccccc2C(=O)N1Cc1ccc(CCN2CCN(c3ccccc3C(F)(F)F)CC2)cc1	0.7	6.79	6.42	1.5	6.60
Cc1ccc(N2CCN(CCc3ccc(CN4C(=O)c5ccccc5C4=O)cc3)CC2)cc1	14.2	6.46	8.69	0.08	7.54
N#Cc1ccccc1N1CCN(CCc2ccc(CN3C(=O)c4ccccc4C3=O)cc2)CC1	5	7.78	7.44	10.8	6.74
N#Cc1ccc(N2CCN(CCc3ccc(CN4C(=O)c5ccccc5C4=O)cc3)CC2)cc1	8.6	7.20	7.05	12.1	6.11
O=C1c2ccccc2C(=O)N1Cc1ccc(CCN2CCN(c3ccc(F)cc3F)CC2)cc1	8.8	6.31	7.05	1.6	6.10
O=C1c2ccccc2C(=O)N1Cc1ccc(CCN2CCN(c3ccc(F)cc3)CC2)cc1	3	6.91	6.64	5.6	6.16
CCOc1ccccc1N1CCN(CCc2ccc(CN3C(=O)c4ccccc4C3=O)cc2)CC1	13.4	6.62	7.49	1.8	6.36
O=C1c2ccccc2C(=O)N1Cc1ccc(CCN2CCN(c3ccccc3Cl)CC2)cc1	51.5	7.44	7.82	21.3	6.11
O=C1c2ccccc2C(=O)N1Cc1ccc(CCN2CCN(c3ccccc3F)CC2)cc1	19.5	4.97	7.02	0.2	5.73
O=C1c2ccccc2C(=O)N1Cc1ccc(CCN2CCN(c3ccc(C(F)(F)F)cc3)CC2)cc1	0.3	7.89	7.18	1.5	7.71
